Calls of active or inactive are those of the source. No cut-off for these calls is given here.
Legend:
Monoglyceride lipase [1] = biological target: T1, Monoglyceride lipase (Homo sapiens, UniProt Q99685); assay: Inhibition of MAGL in human U937 cells assessed as reduction in [3H]glycerol formation using [1,2,3-3H]2-OG as substrate incubated for 15 mins by liquid scintillation spectroscopy; type: cell-based, U-937
T1 sequence (Q99685 whole entry): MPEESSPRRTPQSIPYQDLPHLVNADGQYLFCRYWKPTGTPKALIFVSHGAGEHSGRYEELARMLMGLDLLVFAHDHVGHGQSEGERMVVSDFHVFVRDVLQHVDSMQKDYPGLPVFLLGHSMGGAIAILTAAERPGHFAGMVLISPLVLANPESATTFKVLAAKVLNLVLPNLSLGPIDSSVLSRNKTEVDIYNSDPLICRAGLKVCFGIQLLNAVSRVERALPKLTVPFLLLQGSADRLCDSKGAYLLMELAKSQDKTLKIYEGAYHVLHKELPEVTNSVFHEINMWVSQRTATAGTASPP
Summary of the method: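 Intact U937 cells (1.0 × 10^6) in Tris-HCl 10 mM, EDTA 1 mM, 0.1% BSA, pH 8, given compound at 37 °C. Then 15 min at 37 °C with shaking. MAGL: 10 µM 2-OG plus 0.5 nM [3H]2-OG. FAAH: 1 µM AEA plus 2 nM [3H]AEA. Aqueous-phase tritium counted; three experiments in triplicate.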

[2] = biological target: T2, Lysophosphatidylserine lipase ABHD12 (Homo sapiens) (UniProt Q8N2K0); assay: Inhibition of human ABHD12 expressed in HEK293 cells using [3H]2-OG as substrate at 10 uM preincubated for 30 mins followed by substrate addition and measured after 5 mins by liquid scintillation spectroscopy; type: cell-based; settings: time 35.0 min
T2 sequence (whole entry): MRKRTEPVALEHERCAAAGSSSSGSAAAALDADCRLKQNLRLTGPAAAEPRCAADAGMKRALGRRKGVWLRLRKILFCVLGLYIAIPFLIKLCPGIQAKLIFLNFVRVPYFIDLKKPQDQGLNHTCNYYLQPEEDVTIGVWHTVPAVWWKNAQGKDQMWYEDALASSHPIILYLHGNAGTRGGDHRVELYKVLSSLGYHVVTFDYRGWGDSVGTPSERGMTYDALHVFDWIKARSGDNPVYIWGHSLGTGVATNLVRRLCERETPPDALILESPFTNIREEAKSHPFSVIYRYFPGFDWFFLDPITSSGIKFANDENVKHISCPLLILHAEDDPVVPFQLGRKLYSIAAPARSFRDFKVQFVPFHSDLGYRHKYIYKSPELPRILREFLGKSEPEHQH
Summary of the method: (§1)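 Homogenate (40 µg) of HEK293 cells stably transfected with human ABHD6 or ABHD12, preincubated with compound 30 min at 37 °C in […], 0.1% BSA, pH 7.6. 2-OG 10 µM added for 5 min at 37 °C. Stopped with CHCl3:MeOH; aqueous tritium counted; blanks and nontransfected HEK293 hydrolysis subtracted. Screening at 10 µM.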

Monoglyceride lipase [3] = biological target: T1, Monoglyceride lipase; assay: Competitive inhibition of human recombinant MAGL using varying concentration of 4-nitrophenylacetate as substrate incubated for 30 mins by microplate reader assay
Summary of the method: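 MAGL 11 ng/well; 4-nitrophenol absorbance recorded. Data fitted by the mixed-model inhibition fit to give Ki.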

HCT-116 = assay: Antiproliferative activity against human HCT116 cells as reduction in cell growth measured after 96 hrs by Celltiter-glo luminescent assay; type: functional, cell-based; settings: HCT-116, 96 h
Summary of the method: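 Cell lines kept at 37 °C, 5% CO2; 5 × 10^2 cells per well, compound added the day after seeding at 200 to 0.02 µM. Viability read after 96 h by CellTiter-Glo luminescence. IC50 from logistic dose-response curves, in triplicate; error bars are SD.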

[4] = biological target: T3, Monoacylglycerol lipase ABHD6 (Homo sapiens, UniProt Q9BV23); assay: Inhibition of human ABHD6 expressed in HEK293 cells using [3H]2-OG as substrate preincubated for 30 mins followed by substrate addition and measured after 5 mins by liquid scintillation spectroscopy; type: cell-based; summary of the method: as §1
T3 sequence (Q9BV23 whole entry): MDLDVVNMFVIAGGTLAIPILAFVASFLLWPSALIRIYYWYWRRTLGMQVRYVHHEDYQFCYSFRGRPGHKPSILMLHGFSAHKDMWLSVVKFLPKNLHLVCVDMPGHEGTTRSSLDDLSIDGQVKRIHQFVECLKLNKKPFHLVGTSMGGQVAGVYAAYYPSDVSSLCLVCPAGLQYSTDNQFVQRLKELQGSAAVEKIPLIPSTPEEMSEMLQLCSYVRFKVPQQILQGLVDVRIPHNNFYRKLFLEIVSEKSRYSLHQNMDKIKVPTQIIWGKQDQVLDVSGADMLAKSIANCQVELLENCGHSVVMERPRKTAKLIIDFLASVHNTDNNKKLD

[5] = biological target: T4, Fatty-acid amide hydrolase 1 (Mus musculus) (UniProt O08914); assay: Inhibition of FAAH in mouse brain membrane up to 30 uM preincubated for 25 mins followed by TAMRA-FP labeling addition and measured after 5 mins by competitive ABPP based analysis; type: cell membranes; settings: dose microM <=30, time 30.0 min
T4 sequence (whole entry): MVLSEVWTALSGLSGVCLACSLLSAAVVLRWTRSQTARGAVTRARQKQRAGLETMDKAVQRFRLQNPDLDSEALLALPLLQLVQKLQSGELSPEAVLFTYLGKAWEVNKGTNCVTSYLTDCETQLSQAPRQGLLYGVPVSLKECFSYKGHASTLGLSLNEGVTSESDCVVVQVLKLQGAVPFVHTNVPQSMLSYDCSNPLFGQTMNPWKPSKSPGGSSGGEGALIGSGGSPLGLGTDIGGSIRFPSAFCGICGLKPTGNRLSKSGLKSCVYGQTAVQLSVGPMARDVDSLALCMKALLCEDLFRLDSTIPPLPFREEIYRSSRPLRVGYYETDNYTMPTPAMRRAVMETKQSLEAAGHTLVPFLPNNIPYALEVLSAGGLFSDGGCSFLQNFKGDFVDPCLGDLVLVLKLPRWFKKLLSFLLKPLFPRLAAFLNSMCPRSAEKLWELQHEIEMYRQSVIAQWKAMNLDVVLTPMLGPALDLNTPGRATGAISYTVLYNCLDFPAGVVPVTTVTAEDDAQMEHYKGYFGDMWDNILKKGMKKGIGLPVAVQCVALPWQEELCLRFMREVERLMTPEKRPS
Summary of the method: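 Mouse brain membranes, 4 mg/mL in PBS, preincubated 25 min at 25 °C with compound at 10 µM or a range of concentrations. Labelled 5 min with TAMRA-FP at 125 nM final. Proteins resolved on 11% SDS-PAGE and scanned for fluorescence.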

[6] = biological target: T5, Lysophosphatidylserine lipase ABHD12 (Homo sapiens, UniProt Q8N2K0); assay: Inhibition of human ABHD12 expressed in HEK293 cells using [3H]2-OG as substrate preincubated for 30 mins followed by substrate addition and measured after 5 mins by liquid scintillation spectroscopy; type: cell-based; summary of the method: as §1
T5 sequence (Q8N2K0 whole entry): T2 sequence (whole entry)

Q: What does the source list for `O=C(c1ccc(Sc2ccccc2)cc1)C1CCN(C(=O)c2cc(O)c(F)cc2F)CC1`?
A: IC50 (Monoglyceride lipase [1]): 0.568 µM; inhibition [2]: 27%; Ki (Monoglyceride lipase [3]): 0.011 µM; IC50 (HCT-116): 15 µM; IC50 [4]: > 10 µM; inhibition [5]: inactive; IC50 [6]: > 10 µM

Q: With `O=C(c1ccc(Sc2ccccc2)cc1)C1CCN(C(=O)c2cc(O)ccc2F)CC1` as the compound, how does the IC50 (Monoglyceride lipase [1]) read?
A: 0.868 µM

Q: And the inhibition [2]?
A: 26%

Q: What about the Ki (Monoglyceride lipase [3]) of the same compound?
A: 0.027 µM

Q: And the IC50 (HCT-116)?
A: 5.1 µM

Q: And the IC50 [4]?
A: > 10 µM

Q: And the inhibition [5]?
A: inactive

Q: And the IC50 [6]?
A: > 10 µM

Q: Which IC50 (Monoglyceride lipase [1]) does the source give for `O=C(c1ccc(Cc2ccccc2)cc1)C1CCN(C(=O)c2cc(O)c(F)cc2F)CC1` here?
A: 1.23 µM

Q: What about the inhibition [2] of the same compound?
A: 28%

Q: And the Ki (Monoglyceride lipase [3])?
A: 0.03 µM

Q: What about the IC50 (HCT-116) of the same compound?
A: 5.3 µM

Q: What about the IC50 [4] of the same compound?
A: > 10 µM

Q: What about the inhibition [5] of the same compound?
A: inactive

Q: What about the IC50 [6] of the same compound?
A: > 10 µM

Q: `O=C(c1ccc(Cc2ccccc2)cc1)C1CCN(C(=O)c2cc(O)ccc2F)CC1` was tested. Which IC50 (Monoglyceride lipase [1]) did it give?
A: 0.844 µM

Q: And the inhibition [2]?
A: 20%

Q: What about the Ki (Monoglyceride lipase [3]) of the same compound?
A: 0.037 µM

Q: And the IC50 (HCT-116)?
A: 17 µM

Q: And the IC50 [4]?
A: > 10 µM

Q: And the inhibition [5]?
A: inactive

Q: And the IC50 [6]?
A: > 10 µM

Source: ChEMBL document CHEMBL4732057, “Design, synthesis and biological evaluation of second-generation benzoylpiperidine derivatives as reversible monoacylglycerol lipase (MAGL) inhibitors” (Eur J Med Chem, 2021)
